In general, bioavailability refers to the share of a dose that reaches the circulation, judged against a reference dose that is usually intravenous. Read a low bioavailability as poor availability. Usually pKi stands for −log10 of the Ki, conventionally taken in molar units. High values mean a low Ki, low ones a high Ki. What is called half-life is the time needed for the level to fall by half in the phase considered. What is called Cmax is the peak of the concentration-time curve.

The test system of data set [1] is Rattus norvegicus. Nature of the data set: Ex vivo receptor occupancy at histamine H3 receptor in rat at 0.3 mg/kg, sc. It is filed as functional. As to conditions: route subcutaneous. In outline:
(§1)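 Ex vivo receptor occupancy was measured in rat brain at SERT and at the H3 receptor after a single subcutaneous dose. Brain drug concentrations were determined alongside occupancy.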

The test system of data set [2] is Voltage-gated potassium channel. Nature of the data set: Binding affinity for potassium channel at 1 uM. It is filed as protein assay. Particulars: human.
The subject of data set [3] is Voltage-gated calcium channel. In words: Binding affinity for calcium channel at 1 uM. Type of data set: protein-complex assay. As to conditions: human.
Data set [4] is described as follows: Bioavailability in po dosed rat. Type of data set: ADME, organism-based. As to conditions: in vivo.
A short description of data set [5]: Plasma clearance in po and iv dosed rat. It is filed as ADME, organism-based.
The target of data set [6] is T1, Histamine H3 receptor (Homo sapiens, UniProt Q9Y5N1). In words: Binding affinity at human histamine H3 receptor.
T1 sequence (Q9Y5N1 whole entry): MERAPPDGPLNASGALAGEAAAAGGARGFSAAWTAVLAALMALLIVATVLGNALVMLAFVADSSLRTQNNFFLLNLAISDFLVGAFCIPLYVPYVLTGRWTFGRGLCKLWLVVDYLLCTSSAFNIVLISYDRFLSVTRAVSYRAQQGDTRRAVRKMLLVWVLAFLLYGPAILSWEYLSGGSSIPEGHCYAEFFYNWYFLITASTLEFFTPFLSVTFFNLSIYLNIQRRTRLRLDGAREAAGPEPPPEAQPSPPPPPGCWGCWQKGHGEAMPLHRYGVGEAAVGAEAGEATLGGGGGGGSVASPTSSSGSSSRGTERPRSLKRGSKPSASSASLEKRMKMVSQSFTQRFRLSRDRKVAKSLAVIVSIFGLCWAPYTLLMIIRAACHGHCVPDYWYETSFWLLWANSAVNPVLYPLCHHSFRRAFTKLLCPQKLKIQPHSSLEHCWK
Data set [7] has as its system Rattus norvegicus. In words: Ex vivo receptor occupancy at SERT in rat at 0.3 mg/kg, sc. As to conditions: route subcutaneous. Type of data set: functional. In short, it runs like this: as §1
The target in data set [8] is Sodium-dependent noradrenaline transporter (Homo sapiens, UniProt P23975). In words: Inhibition of [3H]nisoxetine uptake in human NET expressed in MDCK cells. It is filed as cell-based.
Sequence of Sodium-dependent noradrenaline transporter (P23975 whole entry): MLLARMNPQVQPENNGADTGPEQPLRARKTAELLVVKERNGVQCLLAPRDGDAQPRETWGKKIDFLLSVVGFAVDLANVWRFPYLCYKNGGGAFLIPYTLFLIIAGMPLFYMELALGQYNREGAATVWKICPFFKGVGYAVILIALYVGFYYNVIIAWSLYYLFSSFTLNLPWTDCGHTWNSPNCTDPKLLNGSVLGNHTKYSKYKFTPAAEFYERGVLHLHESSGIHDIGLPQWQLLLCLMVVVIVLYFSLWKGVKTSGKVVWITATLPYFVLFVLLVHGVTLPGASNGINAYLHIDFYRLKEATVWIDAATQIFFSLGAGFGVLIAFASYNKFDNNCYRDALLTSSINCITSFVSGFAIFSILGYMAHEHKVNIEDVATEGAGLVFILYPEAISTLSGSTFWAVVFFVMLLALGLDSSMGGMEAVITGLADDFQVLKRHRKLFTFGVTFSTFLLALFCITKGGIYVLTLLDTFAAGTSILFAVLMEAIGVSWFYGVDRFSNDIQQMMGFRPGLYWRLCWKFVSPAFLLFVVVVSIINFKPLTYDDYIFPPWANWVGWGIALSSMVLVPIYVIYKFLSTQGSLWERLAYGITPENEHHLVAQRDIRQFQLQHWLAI
The nature of data set [9]: Volume of distribution at steady state in po and iv dosed rat. Type of data set: ADME, organism-based. As to conditions: in vivo, read-out: Vdss.
For data set [10], the target named is Sodium-dependent dopamine transporter (Homo sapiens, UniProt Q01959). In words: Inhibition of [3H]WIN-uptake in human DAT expressed in CHO cells. Type of data set: cell-based. In short, it runs like this:
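Human DAT expressed in CHO cells; membranes were incubated on ice for 2 h with 10.9 nM [3H]-WIN 35,428, then harvested by rapid filtration. Nonspecific binding was defined with GBR-12909. Ki values are means of at least three experiments run in triplicate, with SEM.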

A further data set relates to Brain. In words: Drug level in rat brain at 0.3 mg/kg, sc. It is filed as ADME, organism-based. More on the design: dose 0.3 mg/kg, route subcutaneous. Particulars: in vivo, read-out: Drug uptake.
Data set [11] deals with T2, Neuromedin-K receptor (Homo sapiens) (UniProt P29371).
T2 sequence (whole entry): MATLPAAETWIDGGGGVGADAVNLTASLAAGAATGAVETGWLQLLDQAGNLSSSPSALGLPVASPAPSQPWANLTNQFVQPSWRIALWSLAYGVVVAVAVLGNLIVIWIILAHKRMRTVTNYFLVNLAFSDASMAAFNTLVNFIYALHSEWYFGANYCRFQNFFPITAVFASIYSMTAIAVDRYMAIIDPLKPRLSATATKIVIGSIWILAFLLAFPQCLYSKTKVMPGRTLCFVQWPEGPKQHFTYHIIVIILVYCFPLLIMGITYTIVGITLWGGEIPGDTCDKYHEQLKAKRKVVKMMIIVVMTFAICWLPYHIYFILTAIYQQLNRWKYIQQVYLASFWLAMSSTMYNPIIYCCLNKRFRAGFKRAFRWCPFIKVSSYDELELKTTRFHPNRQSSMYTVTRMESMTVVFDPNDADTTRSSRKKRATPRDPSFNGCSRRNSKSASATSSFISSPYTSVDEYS
In words: Binding affinity at NK3 receptor at 1 uM.

In data set [12] the target is T3, Type-1 angiotensin II receptor (Homo sapiens) (UniProt P30556).
T3 sequence (whole entry): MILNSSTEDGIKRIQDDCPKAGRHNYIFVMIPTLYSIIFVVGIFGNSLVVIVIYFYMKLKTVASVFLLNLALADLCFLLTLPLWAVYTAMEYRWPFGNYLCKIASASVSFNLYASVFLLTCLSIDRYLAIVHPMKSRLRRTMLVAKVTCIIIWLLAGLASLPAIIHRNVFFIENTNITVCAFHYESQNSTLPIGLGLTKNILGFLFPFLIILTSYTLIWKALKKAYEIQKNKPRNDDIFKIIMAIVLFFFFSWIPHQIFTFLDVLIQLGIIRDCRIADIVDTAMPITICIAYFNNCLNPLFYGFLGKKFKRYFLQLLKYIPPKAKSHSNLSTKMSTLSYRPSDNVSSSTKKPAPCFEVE
Nature of the data set: Binding affinity at AT1 receptor at 1 uM.

The target in data set [13] is T1, Histamine H3 receptor. In words: Antagonist activity at human histamine H3 receptor. Type of data set: functional. Particulars: read-out: pA2 (converted).
Data set [14] can be described thus: Half life in po and iv dosed rat. Type of data set: ADME, organism-based. As to conditions: in vivo.
Data set [15] in a line: Cmax in rat brain at 10 mg/kg, po. It is filed as ADME, organism-based. More on the design: dose 10 mg/kg, route oral.

pKi: −log10 of the molar value. Calls of active or inactive are those of the source.

Sequence of Sodium-dependent dopamine transporter (Q01959 whole entry): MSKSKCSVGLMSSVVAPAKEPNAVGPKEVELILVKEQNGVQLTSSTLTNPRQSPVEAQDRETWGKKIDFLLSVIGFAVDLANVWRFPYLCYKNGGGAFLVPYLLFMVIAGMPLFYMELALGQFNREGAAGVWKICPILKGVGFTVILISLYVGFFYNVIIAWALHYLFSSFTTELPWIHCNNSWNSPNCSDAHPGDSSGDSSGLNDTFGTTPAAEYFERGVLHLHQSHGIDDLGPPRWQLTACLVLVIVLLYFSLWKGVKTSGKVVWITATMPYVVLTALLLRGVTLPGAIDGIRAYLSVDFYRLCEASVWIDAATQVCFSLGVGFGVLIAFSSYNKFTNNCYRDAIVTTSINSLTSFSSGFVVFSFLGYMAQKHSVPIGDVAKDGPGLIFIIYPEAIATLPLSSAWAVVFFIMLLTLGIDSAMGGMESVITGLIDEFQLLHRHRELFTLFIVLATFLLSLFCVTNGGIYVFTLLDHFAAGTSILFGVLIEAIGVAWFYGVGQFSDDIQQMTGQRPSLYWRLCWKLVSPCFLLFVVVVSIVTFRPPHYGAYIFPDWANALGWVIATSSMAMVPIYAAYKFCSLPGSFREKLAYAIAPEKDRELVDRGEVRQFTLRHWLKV

For the compound `COc1ccc([C@@H]2CN(C)Cc3cc(OCCCN4CCOC[C@@H]4C)ccc32)cc1`, the Activity is given as 100% in the data set with Rattus norvegicus [1], “Not Active” in [2], “Not Active” in data set [3] and 100% with Rattus norvegicus [7]. Also, in data set [4], the bioavailability was 5%. In [5], this compound gave a clearance of 18.1 mL/min/kg. Moreover, the results for the negative logarithm of the Ki (pKi) (at Histamine H3 receptor [6]; in [8]; in [10]) were 8.25, 6.92 and 6.99, respectively. Further, the Vd in [9] was found to be 6.8 L/kg. In addition, the concentration in the data set on Brain was determined as 880 nM. In addition, the outcome in [11] and in data set [12] was inactive. The Kb on Histamine H3 receptor [13] was 0.891 nM. This compound also had a half-life in data set [14] of 9 h.

In the case of `CSc1ccc(C2CN(C)Cc3cc(OCCCN4CCOCC4)ccc32)cc1` (racemic), the Activity in the data set on Rattus norvegicus [1] is listed as 100%; in data set [2], “Not Active”; in data set [3], “Not Active”; in the data set on Rattus norvegicus [7] it was 100%. The same compound displayed a Cmax in data set [15] of 9600 nM. This compound also came in with a bioavailability in data set [4] of 38%. Further, the clearance in data set [5] was determined as 14 mL/min/kg. Further, the pKi is 6.97 in [8] and 7.54 in data set [10]. The Vd in data set [9] was 5.1 L/kg. Besides, the concentration in the data set on Brain was found to be 670 nM. In addition, the outcome in [11] and in data set [12] was inactive. This compound also gave a half-life in data set [14] of 6.6 h.

Take `CSc1ccc(C2CN(C)Cc3cc(OCCCN4CCC(F)CC4)ccc32)cc1` (racemic): the result in data set [11] and in [12] was inactive.

These data come from ChEMBL document CHEMBL1138430, “Novel tetrahydroisoquinolines are histamine H3 antagonists and serotonin reuptake inhibitors” (Bioorg Med Chem Lett, 2007).
